Experimental data: ChEMBL document CHEMBL4368942, “Dual inhibitors of RAF-MEK-ERK and PI3K-PDK1-AKT pathways: Design, synthesis and preliminary anticancer activity studies of 3-substituted-5-(phenylamino) indolone derivatives” (Bioorg Med Chem, 2019)
pIC50: −log10 of the molar value. Calls of active or inactive are those of the source. The calls are words filed in the database; no cut-off is given here.

How the values were obtained:
[1] = system: A549; assay: Antiproliferative activity against human A549 cells after 48 hrs by MTT assay; format: functional, cell-based; details: A549, 48 h
Procedure, shortened: (§1)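 Cells grown in DMEM with 10% FBS and penicillin/streptomycin at 37°C, 5% CO2. 2 × 10^5 cells seeded per well in 200 µL medium. Compounds added 30 min after seeding, then 48 h incubation at 37°C. MTT (5 mg/ml stock) added for the last 4 h. Formazan dissolved in DMSO.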

[2] = system: NCI-H460; assay: Antiproliferative activity against human NCI-H460 cells after 48 hrs by MTT assay; format: functional, cell-based; details: NCI-H460, 48 h; procedure, shortened: as §1
[3] = system: A549; assay: Induction of apoptosis in human A549 cells assessed as viable cells at 2.5 uM after 12 hrs by Annexin V-FITC/propidium iodide staining-based flow cytometric analysis (reference value: 90.6%); format: functional; details: A549, 12 h, read-out: Activity
Procedure, shortened: (§2)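 After 12 h treatment with DMSO as control, A549 cells were harvested by trypsin, washed twice in PBS and resuspended at 1 × 10^6 cells/mL in binding buffer. Annexin V-FITC and PI staining for 30 min at room temperature in the dark. Flow cytometry with 488 nm excitation, FITC read at 530 nm and PI at 670 nm. Quadrant percentages are means of three independent experiments.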

[4] = system: A549; assay: Induction of apoptosis in human A549 cells assessed as early apoptotic cells at 2.5 uM after 12 hrs by Annexin V-FITC/propidium iodide staining-based flow cytometric analysis (reference value: 7.19%); format: functional; procedure, shortened: as §2
[5] = system: A549; assay: Induction of apoptosis in human A549 cells assessed as late apoptotic cells at 2.5 uM after 12 hrs by Annexin V-FITC/propidium iodide staining-based flow cytometric analysis (reference value: 0.76%); format: functional; procedure, shortened: as §2
[6] = system: A549; assay: Induction of apoptosis in human A549 cells assessed as necrotic cells at 2.5 uM after 12 hrs by Annexin V-FITC/propidium iodide staining-based flow cytometric analysis (reference value: 1.42%); format: functional; procedure, shortened: as §2
[7] = system: A549; assay: Induction of apoptosis in human A549 cells assessed as viable cells at 5 uM after 12 hrs by Annexin V-FITC/propidium iodide staining-based flow cytometric analysis (reference value: 90.6%); format: functional; details: A549, 12 h, read-out: Activity; procedure, shortened: as §2
[8] = system: A549; assay: Induction of apoptosis in human A549 cells assessed as early apoptotic cells at 5 uM after 12 hrs by Annexin V-FITC/propidium iodide staining-based flow cytometric analysis (reference value: 7.19%); format: functional; procedure, shortened: as §2
[9] = system: A549; assay: Induction of apoptosis in human A549 cells assessed as late apoptotic cells at 5 uM after 12 hrs by Annexin V-FITC/propidium iodide staining-based flow cytometric analysis (reference value: 0.76%); format: functional; procedure, shortened: as §2
[10] = system: A549; assay: Induction of apoptosis in human A549 cells assessed as necrotic cells at 5 uM after 12 hrs by Annexin V-FITC/propidium iodide staining-based flow cytometric analysis (reference value: 1.42%); format: functional; procedure, shortened: as §2
[11] = system: A549; assay: Inhibition of RAF/MEK/ERK in human A549 cells assessed as reduction in ERK phosphorylation at 1 uM after 8 hrs by Western blot analysis relative to control; format: cell-based
Procedure, shortened: (§3)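 Western blot with primary antibody in BSA overnight at 4°C. Washes in TBS/0.05% Tween-20, then secondary antibody for 1 h at room temperature. Chemiluminescent detection. p-ERK or p-AKT band density normalized to β-actin loading control versus control. Average of three independent experiments.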

[12] = system: A549; assay: Inhibition of PI3K/PDK1/AKT in human A549 cells assessed as remaining AKT phosphorylation level at 1 uM after 8 hrs by Western blot analysis
[13] = system: A549; assay: Inhibition of PI3K/PDK1/AKT in human A549 cells assessed as reduction in AKT phosphorylation at 1 uM after 8 hrs by Western blot analysis; format: cell-based; procedure, shortened: as §3

| Structure (SMILES) | pIC50 [1] | pIC50 [2] | also measured |
| --- | --- | --- | --- |
| Cc1ccc(Nc2ccc3c(c2)/C(=C\C2CCCCC2)C(=O)N3)cc1 | 4.55 | 4.34 |  |
| O=C1Nc2ccc(Nc3ccc(Cl)cc3)cc2C1(O)Cc1ccc2c(c1)OCO2 (stereo unspecified) | 5.52 | 4.58 |  |
| O=C1Nc2ccc(Nc3ccccc3Cl)cc2C1(O)Cc1ccccc1 (stereo unspecified) | 5.64 | 4.84 |  |
| CCCCCCC1(O)C(=O)Nc2ccc(Nc3ccc(F)cc3)cc21 (stereo unspecified) | 4.92 | 4.29 |  |
| CCCCCC1(O)C(=O)Nc2ccc(Nc3ccc(OC)cc3)cc21 (stereo unspecified) | 5.10 | 4.79 |  |
| CCC/C=C1/C(=O)Nc2ccc(Nc3ccc(C)cc3)cc21 | 5.44 | 4.72 |  |
| O=C1Nc2ccc(Nc3ccc(Cl)cc3)cc2/C1=C\c1ccc2c(c1)OCO2 | 5.51 | 4.61 |  |
| Cc1ccc(Nc2ccc3c(c2)C(O)(Cc2ccc4c(c2)OCO4)C(=O)N3)cc1 (stereo unspecified) | 4.92 | 4.83 |  |
| Cc1ccc(Nc2ccc3c(c2)C(Cc2ccc4c(c2)OCO4)C(=O)N3)cc1 (stereo unspecified) | 4.72 | 4.20 |  |
| CCCCC1(O)C(=O)Nc2ccc(Nc3ccc(F)cc3)cc21 (stereo unspecified) | 5.19 | 4.49 |  |
| CCCCCCC1(O)C(=O)Nc2ccc(Nc3ccc(Cl)cc3)cc21 (stereo unspecified) | 5.27 | 4.52 |  |
| CCCCC1(O)C(=O)Nc2ccc(Nc3ccc(C(F)(F)F)cc3)cc21 (stereo unspecified) | 5.64 | 4.92 |  |
| O=C1Nc2ccc(Nc3ccc(F)cc3)cc2C1(O)Cc1ccccc1 (stereo unspecified) | 5.52 | 4.74 |  |
| CCCCCC1(O)C(=O)Nc2ccc(Nc3ccc(Cl)cc3)cc21 (stereo unspecified) | 5.72 | 4.39 | viability at 2.5 µM [3]: 83.2%; Activity [4]: 11.9%; Activity [5]: 2.57%; Activity [6]: 2.31%; viability at 5 µM [7]: 72.3%; Activity [8]: 20.3%; Activity [9]: 5.65%; Activity [10]: 1.82% |
| Cc1ccc(Nc2ccc3c(c2)C(O)(CCC(C)C)C(=O)N3)cc1 (stereo unspecified) | 4.90 | 4.64 |  |
| NC1(c2ccc(-c3nc4ccn5c(=O)[nH]nc5c4cc3-c3ccccc3)cc2)CCC1 [MK-2206] | 5.09 |  | inhibition [11]: Active; remaining p-AKT level [12]: 33% |
| Cn1cnc2c(F)c(Nc3ccc(Br)cc3Cl)c(C(=O)NOCCO)cc21 [SELUMETINIB] | 5.28 |  | inhibition [11]: 65%; inhibition [13]: inactive |
| CCCCC1(O)C(=O)Nc2ccc(Nc3ccc(C)cc3)cc21 (stereo unspecified) | 5.12 | 4.50 |  |
| CCCCCC1(O)C(=O)Nc2ccc(Nc3ccc(C)cc3)cc21 (stereo unspecified) | 5.09 | < 4.00 |  |
| CCCCCCC1(O)C(=O)Nc2ccc(Nc3ccc(OC)cc3)cc21 (stereo unspecified) | 4.73 | < 4.00 |  |
| CC(C)CCC1(O)C(=O)Nc2ccc(Nc3ccc(F)cc3)cc21 (stereo unspecified) | 5.24 | 4.77 |  |
| CC(C)C/C=C1/C(=O)Nc2ccc(Nc3ccc(Cl)cc3)cc21 | 5.13 | 4.29 |  |
| Cc1ccc(Nc2ccc3c(c2)C(O)(Cc2ccccc2)C(=O)N3)cc1 (stereo unspecified) | 5.39 | 4.50 |  |
